ChEMBL document CHEMBL3784931, “Synthesis and evaluation of novel angiotensin II receptor 1 antagonists as anti-hypertension drugs” (Bioorg Med Chem, 2016)
Active and inactive are the calls of the source. No cut-off for these calls is given here.

Legend:
[1] = Terminal half life in Wistar rat lung at 10 mg/kg, po after 0.5 to 72 hrs by HPLC analysis; type: ADME, organism-based; settings: read-out: beta t1/2 (converted)
Procedure, shortened: (§1)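 Wistar rats were dosed orally and killed by abdominal aorta transection at 0.5, 1, 2, 4, 6, 8, 12, 24, 48 and 72 h. Organs were excised at once, minced and homogenized at 4 °C in normal saline to a 25% (w/v) homogenate. After spinning at 3000 × g, 4 °C, 10 min, supernatants were analysed by HPLC. Values are mean ± SEM, n = 5 per point.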

[2] = Acute toxicity in ICR mouse assessed as mortality at 1200 mg/kg, ig administered daily for 2 weeks measured during compound dosing; type: organism-based; settings: in vivo, po
Procedure, shortened: (§2)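 ICR mice, sixty in total, half male and half female, 20 ± 2 g. Intragastric dosing at 1200, 1600, 2133.3, 2844.40, 5056.79 or 6742.38 mg/kg. Animals watched daily over two weeks for survival and physiological abnormalities or untoward reactions. Percent mortality recorded per dose group.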

[3] = Acute toxicity in ICR mouse assessed as mortality at 6742.38 mg/kg, ig administered daily for 2 weeks measured during compound dosing; type: organism-based; settings: in vivo, po; procedure, shortened: as §2
[4] = Acute toxicity in ICR mouse assessed as mortality at 1600 mg/kg, ig administered daily for 2 weeks measured during compound dosing; type: organism-based; settings: in vivo, po; procedure, shortened: as §2
Rattus norvegicus [5] = experiment: Effect on heart rate in spontaneous hypertensive rat model at 10 and 15 mg/kg, po; type: ADME, organism-based; settings: in vivo
Mus musculus [6] = experiment: Acute toxicity in ICR mouse assessed as mortality at 1200 to 6742.38 mg/kg, ig administered daily for 2 weeks during compound dosing; type: organism-based; settings: in vivo, po, 336 h; procedure, shortened: as §2
[7] = Acute toxicity in ICR mouse assessed as mortality at 5056.79 mg/kg, ig administered daily for 2 weeks measured during compound dosing; type: organism-based; settings: in vivo, po; procedure, shortened: as §2
Mus musculus [8] = experiment: Acute toxicity in ICR mouse assessed as pathological changes in organs and tissues at 1200 to 6742.38, ig administered daily for 2 weeks measured on 15th day; type: organism-based; settings: in vivo, po, 336 h
Procedure, shortened: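 ICR mice of both sexes (20 ± 2 g) dosed intragastrically at 1200–6742.38 mg/kg and observed for two weeks. Surviving mice then dissected and examined with the naked eye.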

[9] = Terminal half life in Wistar rat heart at 10 mg/kg, po after 0.5 to 72 hrs by HPLC analysis; type: ADME, organism-based; settings: read-out: beta t1/2 (converted); procedure, shortened: as §1
Mus musculus [10] = experiment: Acute toxicity in ICR mouse assessed as change in body weight at 1200 to 6742.38 mg/kg, ig administered daily for 2 weeks during compound dosing; type: organism-based; settings: in vivo, po, 336 h
Procedure, shortened: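 Male and female ICR mice (20 ± 2 g) received intragastric doses of 1200–6742.38 mg/kg. Body weight of surviving mice compared after two weeks of observation.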

Mus musculus [11] = experiment: Acute toxicity in ICR mouse assessed as aggressiveness at 1200 mg/kg, ig administered daily for 2 weeks measured during compound dosing; type: organism-based; settings: in vivo, po, 336 h; procedure, shortened: as §2
[12] = Cmax in Wistar rat heart at 10 mg/kg, po after 0.5 to 72 hrs by HPLC analysis; type: ADME, organism-based; design: dose 10 mg/kg, route oral; procedure, shortened: as §1
[13] = Terminal half life in Wistar rat kidney at 10 mg/kg, po after 0.5 to 72 hrs by HPLC analysis; type: ADME, organism-based; settings: read-out: beta t1/2 (converted); procedure, shortened: as §1
Rattus norvegicus [14] = experiment: Antihypertensive activity in spontaneous hypertensive rat model assessed as reduction in mean blood pressure at 10 mg/kg, po administered for 12 hrs; type: functional, organism-based
Procedure, shortened: (§3)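 Male SHRs were randomized, n = 6 per group. Compound was suspended in DMSO/oleic acid (1:4) and given by oral gavage; vehicle controls got the same volume of solvent. SBP and DBP were recorded in conscious animals by noninvasive tail-artery manometry. MBP = (SBP − DBP)/3 + DBP. Data are mean ± SEM, with p < 0.05 taken as significant.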

Rattus norvegicus [15] = experiment: Antihypertensive activity in spontaneous hypertensive rat model assessed as mean blood pressure at 15 mg/kg, po administered for 2 hrs; type: functional; procedure, shortened: as §3
[16] = Elimination rate constant in Wistar rat plasma at 10 mg/kg, po after 0.5 to 72 hrs by HPLC analysis; type: ADME, organism-based
Procedure, shortened: (§4)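 Wistar rats got an oral dose. Venous blood (0.5 mL) was taken predose and at 0.5, 1, 2, 4, 6, 8, 12, 24, 48 and 72 h, and plasma was spun 4000 × g, 4 °C, 10 min. Samples with internal standard were acetonitrile-precipitated, filtered and run on C18 reverse-phase HPLC with UV detection. Calibration used weighted regression of peak height ratio.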

Mus musculus [17] = experiment: Acute toxicity in ICR mouse assessed as hyperthyroidism at 1600 to 6742.38 mg/kg, ig administered daily for 2 weeks measured 5 hrs post last dose; type: organism-based; settings: in vivo, po; procedure, shortened: as §2
Brain = experiment: AUC (0 to 72 hrs) in Wistar rat brain at 10 mg/kg, po by HPLC analysis; type: ADME, organism-based; design: dose 10 mg/kg, time < 72 hr, route oral; settings: in vivo; procedure, shortened: as §1
[18] = Terminal half life in Wistar rat brain at 10 mg/kg, po after 0.5 to 72 hrs by HPLC analysis; type: ADME, organism-based; settings: read-out: beta t1/2 (converted); procedure, shortened: as §1
[19] = Terminal half life in Wistar rat plasma at 10 mg/kg, po after 0.5 to 72 hrs by HPLC analysis; type: ADME, organism-based; settings: read-out: beta t1/2 (converted); procedure, shortened: as §4
Spleen = experiment: AUC (0 to 72 hrs) in Wistar rat spleen at 10 mg/kg, po by HPLC analysis; type: ADME, organism-based; design: time < 72 hr, dose 10 mg/kg, route oral; settings: in vivo; procedure, shortened: as §1
[20] = Tmax in Wistar rat plasma at 10 mg/kg, po after 0.5 to 72 hrs by HPLC analysis; type: ADME, organism-based; procedure, shortened: as §4
[21] = Cmax in Wistar rat lung at 10 mg/kg, po after 0.5 to 72 hrs by HPLC analysis; type: ADME, organism-based; design: dose 10 mg/kg, route oral; procedure, shortened: as §1
[22] = Elimination rate constant in Wistar rat stomach at 10 mg/kg, po after 0.5 to 72 hrs by HPLC analysis; type: ADME, organism-based; procedure, shortened: as §1
[23] = Elimination rate constant in Wistar rat heart at 10 mg/kg, po after 0.5 to 72 hrs by HPLC analysis; type: ADME, organism-based; procedure, shortened: as §1
[24] = Acute toxicity in ICR mouse assessed as mortality administered intragastrically daily for 2 weeks measured during compound dosing; type: organism-based; settings: in vivo, po
Procedure, shortened: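 Sixty normal ICR mice (half male, half female, 20 ± 2 g) given intragastric doses of 1200, 1600, 2133.3, 2844.40, 5056.79 and 6742.38 mg/kg. Survival checked daily for two weeks.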

[25] = Elimination rate constant in Wistar rat spleen at 10 mg/kg, po after 0.5 to 72 hrs by HPLC analysis; type: ADME, organism-based; procedure, shortened: as §1
[26] = Tmax in Wistar rat kidney at 10 mg/kg, po after 0.5 to 72 hrs by HPLC analysis; type: ADME, organism-based; procedure, shortened: as §1
[27] = Tmax in Wistar rat lung at 10 mg/kg, po after 0.5 to 72 hrs by HPLC analysis; type: ADME, organism-based; procedure, shortened: as §1
[28] = Cmax in Wistar rat kidney at 10 mg/kg, po after 0.5 to 72 hrs by HPLC analysis; type: ADME, organism-based; design: dose 10 mg/kg, route oral; procedure, shortened: as §1
Stomach = experiment: AUC (0 to 72 hrs) in Wistar rat stomach at 10 mg/kg, po by HPLC analysis; type: ADME, organism-based; design: time < 72 hr, dose 10 mg/kg, route oral; settings: in vivo; procedure, shortened: as §1

CCCCc1nc(Cl)c(C(=O)O)n1Cc1ccc(-c2ccccc2-c2noc(=O)[nH]2)cc1
half-life [1]: 12.4 h
mortality at 336 h [2]: 0%
mortality at 336 h [3]: 100%
mortality at 336 h [4]: 10%
Activity (Rattus norvegicus [5]): Non-toxic
Activity (Mus musculus [6]): Toxic
mortality at 336 h [7]: 90%
Activity (Mus musculus [8]): Non-toxic
half-life [9]: 9.13 h
Activity (Mus musculus [10]): Non-toxic
Activity (Mus musculus [11]): Non-toxic
Cmax [12]: 8.87 ng/g
half-life [13]: 15.6 h
Activity (Rattus norvegicus [14]): Active
Activity (Rattus norvegicus [15]): 62 mmHg
k el [16]: 1.11e-05 s⁻¹
Activity (Mus musculus [17]): Toxic
AUC (Brain): 123.07 ng·h/g
half-life [18]: 16.9 h
half-life [19]: 18.2 h
AUC (Spleen): 275.21 ng·h/g
Tmax [20]: 2 h
Cmax [21]: 9.16 ng/g
k el [22]: 1.39e-05 s⁻¹
k el [23]: 2.11e-05 s⁻¹
LD50 at 336 h [24]: 2970 mg/kg
k el [25]: 2.19e-05 s⁻¹
Tmax [26]: 0.5 h
Tmax [27]: 1 h
Cmax [28]: 10.5 ng/g
AUC (Stomach): 221.03 ng·h/g
